Assay results gathered from unrelated publications.
Protocols differ between the studies behind these lines.
Target: Tyrosine-protein kinase CSK (CSK, Homo sapiens, UniProt P41240)

CNC(=O)c1cc(Oc2ccc(NC(=O)Nc3ccc(Cl)c(C(F)(F)F)c3)cc2)ccn1
inhibition (enzyme activity; inhibitor; 0.3 µM): -7%

c1nc2c(Nc3ccc4c(c3)OCCO4)nc(Nc3ccc4c(c3)OCCO4)nc2[nH]1
activity vs control (enzyme activity; inhibitor; 10 µM): 18%

N#CCCc1ccc2c(c1)-c1[nH]c3ccc([N+](=O)[O-])cc3c1CC(=O)N2
remaining signal (cell-free assay; 0.5 µM): 96.3%

Cc1nc(Cc2cccc(C(F)(F)F)c2)sc1-c1ccc(C(N)=O)nc1
remaining binding (cell-free assay; competition with immobilised ligand; 1 µM): 88%

O=C(Nc1cnn(-c2csc(C(=O)NC3COC3)c2)c1)Nc1ccccc1Cl
remaining activity (enzyme activity; inhibitor; 5 µM): 99.2%

O=C1Nc2ccc(Cl)cc2C1=Cc1cc(Cl)c(O)c(Cl)c1
remaining activity (enzyme activity; inhibitor; 0.5 µM): 85%

Cc1cc(NC(=O)c2cccc3cc(-c4cccc5[nH]nc(N)c45)ccc23)ccc1F
activity vs control (enzyme activity; inhibitor; 0.1 µM): 97%

COc1cc(Cl)c(C(=O)N[C@@H](CN[C@H]2CC[C@@H](N)CC2)Cc2ccc(C#N)cc2)cc1-c1ccc(CN[C@H](C)c2ccc(C)cc2)o1
remaining activity (enzyme activity; inhibitor; 1 µM): 99%

CC(C)(C)c1nc2c(s1)c1nc(N)ncc1c1ccc(NS(=O)(=O)c3c(F)cccc3F)c(F)c12
remaining activity (enzyme activity; inhibitor; radiometric; 1 µM): 87%

COc1cc(Nc2cnc(C#N)c(O[C@H](C)CN(C)C)n2)ncc1-c1cnn(C)c1
remaining activity (enzyme activity; inhibitor; radiometric; 10 µM): 94%

COc1ccc2cc(OCC3(C(=O)O)CN(C(=O)c4ccc(F)cc4)C3)ccc2c1
remaining binding (cell-free assay; competition with immobilised ligand; 1 µM): 100%

Nc1nc(Nc2ccccc2)sc1C(=O)c1c(F)cccc1F
remaining activity (enzyme activity; inhibitor; 10 µM): 90%

C[C@@H]1CN(c2cc(-c3nn(C)c4ccc(OC5(C)CC5)cc34)ncn2)C[C@H](C)O1
remaining binding (cell-free assay; competition with immobilised ligand; 1 µM): 100%

FC(F)(F)Oc1cccc(-c2cnc3ccc(-c4ccncc4)nn23)c1
activity vs control (enzyme activity; inhibitor; radiometric; 5 µM): 100%

NS(=O)(=O)c1cc(NC(=O)C2(c3ccccc3Cl)CC2)ccc1Oc1cccc(Cl)c1
remaining binding (cell-free assay; competition with immobilised ligand; 1 µM): 100%

O=C(CSc1nc2nccnc2c(=O)n1CCc1ccccc1)Nc1nccs1
inhibition (enzyme activity; inhibitor; 10 µM): 6%

Cn1c(=O)n(-c2ccc(C(C)(C)C#N)cc2)c2c3cc(-c4cnc5ccccc5c4)ccc3ncc21
remaining activity (enzyme activity; inhibitor; 10 µM): 100%

O=C(NC[C@@H]1[C@H]2CN(C(=O)OCc3cc(C(F)(F)F)cc(C(F)(F)F)c3)C[C@@H]12)c1ccc2[nH]nnc2c1
remaining binding (cell-free assay; competition with immobilised ligand; 1 µM): 96%
